Screening data deposited in PubChem BioAssay by several laboratories.
The list is not random: actives were taken first. Their share in the collection is about 1.8%.
Rin1-Abl PPI inh: inhibitors of Rin1-Abl protein binding, primary screen, biochemical, TR-FRET; 360,000 compounds, 0.4% hits; AID 588664, 2011; Tyrosine-protein kinase ABL1 (Homo sapiens) + Ras and Rab interactor 1 (Homo sapiens), …; inhibition, % at 7.35 µM; in the data active = inhibition above about 5%, passing the limit was not always enough
Target sequence (P00519 whole entry, looked up): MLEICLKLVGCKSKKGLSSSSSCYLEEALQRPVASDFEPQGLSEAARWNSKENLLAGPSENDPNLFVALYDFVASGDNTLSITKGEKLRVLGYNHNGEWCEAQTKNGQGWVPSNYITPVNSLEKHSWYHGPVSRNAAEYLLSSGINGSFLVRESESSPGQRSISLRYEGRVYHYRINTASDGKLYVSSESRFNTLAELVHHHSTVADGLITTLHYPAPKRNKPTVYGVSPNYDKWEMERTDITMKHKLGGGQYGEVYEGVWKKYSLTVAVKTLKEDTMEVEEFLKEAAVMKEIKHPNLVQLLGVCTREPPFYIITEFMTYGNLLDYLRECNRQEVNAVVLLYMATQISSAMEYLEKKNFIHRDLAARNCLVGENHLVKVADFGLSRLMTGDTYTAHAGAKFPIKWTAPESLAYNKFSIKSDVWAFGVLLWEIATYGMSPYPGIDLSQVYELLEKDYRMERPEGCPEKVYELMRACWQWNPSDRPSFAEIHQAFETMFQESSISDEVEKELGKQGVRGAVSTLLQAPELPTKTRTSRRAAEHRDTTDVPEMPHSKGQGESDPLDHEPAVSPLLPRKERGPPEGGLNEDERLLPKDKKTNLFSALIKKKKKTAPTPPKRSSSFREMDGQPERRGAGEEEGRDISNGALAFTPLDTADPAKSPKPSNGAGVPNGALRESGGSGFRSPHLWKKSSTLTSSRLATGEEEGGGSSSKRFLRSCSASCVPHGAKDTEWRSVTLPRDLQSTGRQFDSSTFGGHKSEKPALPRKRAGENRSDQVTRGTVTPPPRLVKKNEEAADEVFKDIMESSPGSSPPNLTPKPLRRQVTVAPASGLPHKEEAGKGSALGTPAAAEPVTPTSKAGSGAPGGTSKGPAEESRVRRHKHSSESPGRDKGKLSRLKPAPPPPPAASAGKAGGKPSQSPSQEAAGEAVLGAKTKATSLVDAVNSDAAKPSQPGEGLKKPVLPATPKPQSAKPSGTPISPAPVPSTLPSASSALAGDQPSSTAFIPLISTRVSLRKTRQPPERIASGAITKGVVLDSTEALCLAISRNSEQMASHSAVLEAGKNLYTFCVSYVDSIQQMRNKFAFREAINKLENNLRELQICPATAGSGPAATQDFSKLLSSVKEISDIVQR
Target sequence (Q13671 whole entry, looked up): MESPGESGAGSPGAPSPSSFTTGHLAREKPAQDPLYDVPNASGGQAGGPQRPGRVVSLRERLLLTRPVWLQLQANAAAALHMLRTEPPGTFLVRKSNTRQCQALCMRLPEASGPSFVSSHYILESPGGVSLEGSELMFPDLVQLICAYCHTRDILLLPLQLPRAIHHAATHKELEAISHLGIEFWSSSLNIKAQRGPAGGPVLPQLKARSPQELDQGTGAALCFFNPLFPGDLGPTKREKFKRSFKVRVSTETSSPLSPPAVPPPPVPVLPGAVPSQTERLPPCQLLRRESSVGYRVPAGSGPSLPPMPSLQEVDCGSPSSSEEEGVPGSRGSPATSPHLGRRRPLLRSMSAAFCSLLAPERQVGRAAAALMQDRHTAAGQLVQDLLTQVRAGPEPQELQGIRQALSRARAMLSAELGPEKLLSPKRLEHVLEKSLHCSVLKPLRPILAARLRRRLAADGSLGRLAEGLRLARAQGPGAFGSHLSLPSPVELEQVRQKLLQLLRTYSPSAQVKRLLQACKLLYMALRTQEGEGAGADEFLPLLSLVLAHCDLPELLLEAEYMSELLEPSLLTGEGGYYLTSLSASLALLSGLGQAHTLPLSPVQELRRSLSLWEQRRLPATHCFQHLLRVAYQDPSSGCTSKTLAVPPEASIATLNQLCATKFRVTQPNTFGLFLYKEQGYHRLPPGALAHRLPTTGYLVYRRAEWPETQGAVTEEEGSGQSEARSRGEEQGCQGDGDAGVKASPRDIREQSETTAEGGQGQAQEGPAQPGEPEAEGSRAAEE
NR1D1 modulator: modulators of Rev-erb alpha DNA binding, primary screen, biochemical, FITC-DNA, fluorescence polarization, uHTS. Nuclear receptor subfamily 1 group D member 1 (Homo sapiens), P20393. Rev-erbα–FITC-DNA binding, 90 min. activity, % at 10 µM. 370,000 compounds, 0.79% hits;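 active = activity above about 14%, limit read from the data; passing the limit was not always enough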
PG9 binder: binders of HIV-1 gp120 antibody PG9, primary screen, biochemical, TR-FRET | HIV-1 gp120 / PG9 antibody interaction | TR-FRET gp120-PG9 antibody binding | inhibition, % at 6.7 µM | 360,000 compounds, 0.43% hits | AID 624416, 2012; in the data active = inhibition above about 8.5%
Tb MetRS inh: T. brucei MetRS inhibitors, primary screen, biochemical, luminescence | methionyl-tRNA synthetase (Trypanosoma brucei brucei) | purified T. brucei MetRS, ATP depletion, Kinase-Glo luminescence | inhibition, % at 11.9 µM | 360,000 compounds, 0.4% hits;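 active = inhibition above a per-plate cutoff of the control wells' mean inhibition plus 3 SD, cut at about 5.5% in these data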
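Material – parasite MetRS enzyme · Medium – HEPES-MgCl2-KCl buffer plus DTT, spermine, BSA, pyrophosphatase · Reagent – ATP, methionine and E. coli bulk tRNA substrates · Times – 15 min enzyme-compound preincubation, 2 h reaction, 10 min detection, 25 °C · Measured by – luminescence of leftover ATP · Evaluation – percent inhibition relative to median high and low control wells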
Rev-erbA confirm: modulators of Rev-erb alpha DNA binding, confirmation, biochemical, FITC-DNA, fluorescence polarization, single point; shares compounds with NR1D1 modulator; 90 min; activation, % at 25 µM; 3,000 compounds, 61% hits;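 active = activation at or above a set limit, or at least 3 SD above the negative control mean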
RORg DNA counter: modulation of RORgamma DNA binding, dose response, counter-screen for Rev-erb alpha modulator project, biochemical, fluorescence polarization, FITC-DNA; IC50, µM; purified RORgamma protein-FITC-DNA binding; shares compounds with NR1D1 modulator; 910 compounds, 8% hits;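 active = Compounds whose fitted half-maximal concentration for disrupting protein-DNA binding is below 10 micromolar; the record names Rev-erb in its text, so the target is in doubt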
Of the large screens only hits and unclear results are named; the others gave an inactive call (follow-up assays come after a bar, where shown).

COC(=O)c1ccc2nc(Nc3nc4c(F)cc(F)cc4s3)sc2c1	NR1D1 modulator 38 | Rev-erbA confirm 33 | RORg DNA counter inactive
O=C1CSC(c2ccccc2)N1Nc1nc(N2CCOCC2)nc(N2CCOCC2)n1 (configuration not stated)	NR1D1 modulator 21.8 | Rev-erbA confirm inactive
Cc1nn(-c2ccc(Cl)cc2)c2sc(C(=O)c3c(N)n(C)c(=O)n(C)c3=O)cc12	NR1D1 modulator 30.8 | Rev-erbA confirm 38.1 | RORg DNA counter inactive
CN(C)/C=C/c1oc2ccc(O)cc2c1[N+](=O)[O-]	NR1D1 modulator 37 | Rev-erbA confirm inactive
COc1nc2ccc(C)cc2cc1-c1noc(-c2cccnc2)n1	NR1D1 modulator 35 | Rev-erbA confirm inactive
COc1ccc(NC(=O)c2sc3nc(N4CCCC4)c4c(c3c2N)CC(C)(C)OC4)cc1	NR1D1 modulator 126.9 | Rev-erbA confirm 80.4 | RORg DNA counter inactive
COc1ccc2c(C)cc(SCC(=O)NC3CCCCC3)nc2c1	NR1D1 modulator 121.3 | Rev-erbA confirm 53.1 | RORg DNA counter inactive
Cc1oc2cc3oc(=O)c4c(c3cc2c1C)CCC4	NR1D1 modulator 49 | Rev-erbA confirm 44 | RORg DNA counter inactive
CCOC(=O)c1nn(-c2ccccc2)c(=O)cc1SC(C)C	none
CN(Cc1ccccc1)Cc1cc(=O)oc2ccccc12	none
CCCc1nc2sc(C(=O)OCC)c(N)c2c2c1COC(C)(C)C2	NR1D1 modulator 47.8 | Rev-erbA confirm 25.4
CC(=O)Nc1nc(=O)c2ccccc2s1	none
COC(=O)/C(C#N)=C/c1c(N2CCN(c3ccc(OC)cc3)CC2)nc2c(C)cccn2c1=O	NR1D1 modulator 32.9 | Rev-erbA confirm inactive
COc1ccc(-n2nc(C(=O)NCC(=O)Nc3cc(Cl)c(OC)cc3OC)c3ccccc3c2=O)cc1	NR1D1 modulator 52.7 | Rev-erbA confirm 49.5 | RORg DNA counter inactive
C=CCN1[C@@H](C)[C@H](c2ccccc2)Oc2cccc(NCC(C)C)c2S1(=O)=O	none (no result: Rin1-Abl PPI inh, Tb MetRS inh)
COc1ccc(S(=O)(=O)Nc2cccc3c2O[C@H](CN(C)S(=O)(=O)c2cn(C)cn2)[C@@H](C)CN([C@H](C)CO)C3=O)cc1	none
COC(=O)c1cccc(C23CC4(C2)[C@H](CN(C)[C@@H]4c2ccccc2)C3c2ccccc2)c1 (some centres not stated)	NR1D1 modulator 22.1 | Rev-erbA confirm 41.4
Cc1ccc(-n2c(N)c(C#N)c(-c3ccc(Cl)cc3)c(C#N)c2=O)cc1	NR1D1 modulator 49.3 | Rev-erbA confirm 39.4 | RORg DNA counter inactive
CCOC(=O)c1c(NC(=S)Nc2ccc(C)cc2)sc2c1CCC2	NR1D1 modulator 76.1 | Rev-erbA confirm 84.0 | RORg DNA counter inactive
FC(F)(F)c1cc(-c2ccccc2)nc2nc(N3CCOCC3)sc12	NR1D1 modulator 24.5 | Rev-erbA confirm inactive
O=C(NCc1ccccc1)c1c(O)c2ccccc2[nH]c1=O	none
COc1ccc(C(=O)/C(C#N)=N/Nc2ccc([N+](=O)[O-])cc2)cc1	NR1D1 modulator 44.4 | Rev-erbA confirm 35.7 | RORg DNA counter inactive
Cc1ccc(S(=O)(=O)N2c3ccccc3C[C@H]2CCC(=O)c2ccccc2)cc1	none (no result: Rin1-Abl PPI inh, PG9 binder, Tb MetRS inh)
CCN1C[C@@H]2[C@@H]3C(=O)N(C)C(=O)[C@@H]3[C@](C)(C1=O)N2C(=O)c1ccc(Cl)cc1	none
CCOc1ccc(NS(=O)(=O)c2ccc(C(=O)NNC(=O)c3ccccc3O)cc2)cc1	none
CCC[C@@H](/C=C/C(=O)OC(C)(C)C)Sc1ccc(OC)cc1	none (no result: Rin1-Abl PPI inh, PG9 binder, Tb MetRS inh)
CS(=O)(=O)c1ccc2nc(NC(=O)c3ccccc3)sc2c1	none
CCOC(=O)/C(=C\C=C1/Sc2cc(OCC)c(OCC)cc2N1CC)C(C)=O	NR1D1 modulator 111.8 | Rev-erbA confirm 42.4 | RORg DNA counter inactive
CCCOc1cc(N(CC)CC)ccc1/C=C(/C#N)c1nc2ccc(C)cc2[nH]1	NR1D1 modulator 32 | Rev-erbA confirm 41
COc1ccc(Cn2c3ccc(OC)cc3c3nc4ccccc4nc32)cc1	NR1D1 modulator 25.4 | Rev-erbA confirm 22.7
COc1ccc(NC(=O)Nc2ccccc2C(=O)N2CCCC2)cc1OC	none (no result: Rin1-Abl PPI inh, PG9 binder, Tb MetRS inh)
Cc1nc(N)c(C#N)c(-c2cccnc2)c1-c1ccccc1	none
Cc1cc2oc(C(=O)NCc3ccc(S(N)(=O)=O)cc3)c(C)c2cc1C	none
Cc1cc(C)c2c(C)c(C(=O)NCc3ccc(S(N)(=O)=O)cc3)oc2c1	NR1D1 modulator 27.9 | Rev-erbA confirm 19.7
COc1ccc2cc(-c3cccc4[nH]cc(C)c34)ccc2c1	none (no result: Rin1-Abl PPI inh, PG9 binder, Tb MetRS inh)
Nc1c(C(=O)Nc2ccccc2)sc2nc(N3CCOCC3)c3c(c12)CCCC3	none
CCC[C@H]1[C@@H](OC(=O)N2CCCC2)CC[C@@]23CCCN2C(=O)CCC[C@@H]13	none (no result: Rin1-Abl PPI inh, PG9 binder, Tb MetRS inh)
O=C1c2ccccc2NC(c2ccc(-c3cccc(F)c3)o2)N1O (configuration not stated)	none
COc1ccc(C(=O)Nc2nc(C)c(C(C)=O)s2)cc1S(=O)(=O)N1CCOCC1	NR1D1 modulator 57.9 | Rev-erbA confirm 143.8 | RORg DNA counter inactive
C/C(N)=C(/C#N)C(=O)CSc1cc(C)c2cc(C)cc(C)c2n1	NR1D1 modulator 50.2 | Rev-erbA confirm 27.5
O=C(CN1C(=O)c2ccccc2C1=O)N1CCN(c2nnc(-c3ccccc3)c3ccccc23)CC1	NR1D1 modulator 29.5 | Rev-erbA confirm inactive
CCN(CC)c1ccc(/C=C(/C#N)c2nc3ccc(C)cc3[nH]2)c(OC(C)C)c1	none (no result: NR1D1 modulator)
O=c1[nH]c(SCc2ccc(OC(F)(F)F)cc2)nc2c1CCC2	none
CCC(C)[C@H]1CNCCN1CCC12CC3CC(CC(C3)C1)C2 (some centres not stated)	none
CC(Oc1cccnc1[N+](=O)[O-])C(=O)N1CCc2ccccc21 (configuration not stated)	none
CC1(C)Cc2c(sc(NC(=O)COc3ccc(Cl)cc3)c2C(N)=O)C(C)(C)N1	NR1D1 modulator 16.4 | Rev-erbA confirm inactive
CCOC(=O)[C@]12CCCCC/C=C\1N(CCc1ccc(Cl)cc1)C(=O)[C@H]2CC(=O)N1CCC(c2ccccc2)CC1	none (no result: Rin1-Abl PPI inh, PG9 binder, Tb MetRS inh)
O[C@H](COc1ccc(F)cc1)CN1CCC(C(O)(c2ccccc2)c2ccccc2)CC1	none (no result: Rin1-Abl PPI inh, PG9 binder, Tb MetRS inh)
COC(=O)c1ccc(Cn2ccc3ccc(-c4ccc5ccn(Cc6ccccc6)c5c4)cc32)cc1	none (no result: Rin1-Abl PPI inh, PG9 binder, Tb MetRS inh)
COc1ccc(-c2cc(-c3cccnc3)c(C#N)c(N)n2)cc1	NR1D1 modulator 39.8 | Rev-erbA confirm 35.8 | RORg DNA counter inactive
CCOC(=O)[C@]12CCCC=C1N(Cc1ccccc1)C(=O)[C@H](CC(=O)N1CCN(C(=O)c3ccco3)CC1)C2	none (no result: Rin1-Abl PPI inh)
COc1ccc(Sc2nc3ccccc3n3c(C(F)(F)F)nnc23)cc1	NR1D1 modulator 55.8 | Rev-erbA confirm 34.1 | RORg DNA counter inactive
